Results taken from ChEMBL document CHEMBL1133135, “Grignard-mediated synthesis and preliminary biological evaluation of novel 3-substituted farnesyl diphosphate analogues” (Bioorg Med Chem Lett, 2000).

target: Protein farnesyltransferase (Homo sapiens, UniProt P49354+P49356); assay: Inhibitory activity against recombinant mammalian protein Farnesyltransferase expressed in baculovirus
How it was run: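 Recombinant mammalian FTase, baculovirus-expressed and purified, assayed continuously by fluorescence with dansyl-GCVLS-OH as peptide cosubstrate and the FPP analogue as isoprenoid. IC50 is taken from the decrease in activity with rising analogue concentration. Analogue concentrations were verified by phosphate analysis.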

SMILES	IC50 [nM]
CC(C)=CCC/C(C)=C/CC/C(=C/COP(=O)(O)OP(=O)(O)O)CC(C)C	290
CC(C)=CCC/C(C)=C/CC/C(=C/COP(=O)(O)OP(=O)(O)O)C(C)C	35
CC(C)=CCC/C(C)=C/CC/C(=C/COP(=O)(O)OP(=O)(O)O)CC(C)(C)C	6600
C=C(C)/C(=C\COP(=O)(O)OP(=O)(O)O)CC/C=C(\C)CCC=C(C)C	18
CCC(C)/C(=C\COP(=O)(O)OP(=O)(O)O)CC/C=C(\C)CCC=C(C)C (stereo not drawn)	102

More lines, in order of falling IC50, values ahead:

IC50 [nM]	SMILES
10100	CC(C)=CCC/C(C)=C/CC/C(=C/COP(=O)(O)OP(=O)(O)O)c1ccc(F)cc1
453	CCC/C(=C\COP(=O)(O)OP(=O)(O)O)CC/C=C(\C)CCC=C(C)C
119	C=CC/C(=C\COP(=O)(O)OP(=O)(O)O)CC/C=C(\C)CCC=C(C)C
